Test results as given in article PMC2664388 (Pharmaceutical research, 2008).
Where two headings read alike, the source gives them in different places.

Assays:
[1] = Trans-epithelial electrical resistance; format: in vitro ADME, New Zealand albino rabbits; settings: transport buffers with or without 5% HP-β-CD, 3h
[2] = Permeation across sclera/choroid/RPE, Valia-Chein side-bi-side cells; settings: for Permeability across sclera/choroid/RPE: 150μM in DPBS with 5% HP-β-CD, 37°C
[3] = Corneal permeation, side-bi-side diffusion apparatus; format: in vitro ADME, New Zealand albino rabbits; settings: for Transcorneal permeability: 150μM in DPBS with 5% HP-β-CD, 34°C
[4] = pH solution stability in buffers; format: physicochemical
Procedure, shortened: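 Test compound (25 μL of a 1 mg/mL stock) was added to 5 mL of USP buffer pre-equilibrated at 25 or 40°C. Content was measured by RP-HPLC on a C18 column with UV at 284 nm. The mobile phase was 20 mM KH2PO4 (pH 2.5) and acetonitrile at 75:25, run at 1 mL/min.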

[5] = Stability in ocular tissue homogenates; format: in vitro ADME, New Zealand albino rabbits; settings: 37°C, after 15h, 1mg/mL protein
[6] = sonicated 15min, equilibration 4 days; ref 29 Tommasini et al.; cited from earlier work
[7] = sonicated 15min, equilibration 4 days; ref 29 Tommasini et al.; cited from earlier work; remark: listed apart in the source
[8] = oral administration, cumulative urinary recovery; ref 14 Ameer et al.; cited from earlier work
[9] = Phase solubility with HP-β-CD; format: physicochemical
[10] = Transscleral permeation, Valia-Chein side-bi-side cells; format: in vitro ADME, New Zealand albino rabbits; settings: 150μM in DPBS with 5% HP-β-CD, 37°C
[11] = ref 21 Serra et al., cited from earlier work
[12] = Aqueous solubility, shake flask method; format: physicochemical; settings: 25°C, 24h

SMILES: CC(O)COC[C@H]1O[C@@H]2O[C@H]3[C@H](O)[C@@H](O)[C@@H](O[C@H]4[C@H](O)[C@@H](O)[C@@H](O[C@H]5[C@H](O)[C@@H](O)[C@@H](O[C@H]6[C@H](O)[C@@H](O)[C@@H](O[C@H]7[C@H](O)[C@@H](O)[C@@H](O[C@H]8[C@H](O)[C@@H](O)[C@@H](O[C@H]1[C@H](O)[C@H]2O)O[C@@H]8COCC(C)O)O[C@@H]7COCC(C)O)O[C@@H]6COCC(C)O)O[C@@H]5COCC(C)O)O[C@@H]4COCC(C)O)O[C@@H]3COCC(C)O (stereo partly drawn) [HP-β-CD, 2-hydroxypropyl-beta-cyclodextrin]
- TEER of corneas [1]: 5±0.3 KΩcm^2

SMILES: OCC(O)C(O)C(O)C(O)[14CH2]O (stereo not drawn) [[^14C]mannitol]
- Mean percent cumulative amount transported per hour across the sclera/choroid/RPE ([2]; 0.5 μCi/mL): 0.1±0.04 percent per hour
- Mean percent cumulative amount transported per hour across the cornea ([3]; 0.5 μCi/mL, 3h experiment): 1±0.15 percent per hour

SMILES: COc1ccc([C@@H]2CC(=O)c3c(O)cc(O[C@@H]4O[C@H](CO[C@@H]5O[C@@H](C)[C@H](O)[C@@H](O)[C@H]5O)[C@@H](O)[C@H](O)[C@H]4O)cc3O2)cc1O [hesperidin, hesperetin 7-rutinoside]
- Stability in aqueous solutions (decrease in hesperidin content) ([4]; pH 1.2, 3, 5, 7.4, 25 and 40°C, upto 2 months): did not demonstrate any decrease
- Degradation rate constant ([4]; pH 9, 25°C): 0.03 day⁻¹
- Half-life ([4]; pH 9, 25°C): 23 days
- Degradation rate constant ([4]; pH 9, 40°C): 0.15 day⁻¹
- Half-life ([4]; pH 9, 40°C): 4.5 days
- Hesperetin generation, or decrease in hesperidin concentrations, in the homogenates [5]: not observed
- Binding constant with HP-β-CD [6]: 60 M⁻¹
- Permeability across sclera/choroid/RPE ([2]; RPE to sclera (R-S) direction): 1.52±0.78×10^−6 cm/s
- Permeability across sclera/choroid/RPE ([2]; sclera to RPE (S-R) direction): 0.82±0.69×10^−6 cm/s
- Intrinsic solubility [7]: 36 µM
- Bioavailability [8]: < 25%
- Fold Increase in solubility ([9]; 1 %w/v HP-β-CD): 9
- Hesperidin Solubility ([9]; 1 %w/v HP-β-CD in water, 25°C, 24h): 42.97 ± 4.28 µg/mL
- Fold Increase in solubility ([9]; 2.5 %w/v HP-β-CD): 18
- Hesperidin Solubility ([9]; 2.5 %w/v HP-β-CD in water, 25°C, 24h): 83.34 ± 6.34 µg/mL
- Fold Increase in solubility ([9]; 5 %w/v HP-β-CD): 37
- Hesperidin Solubility ([9]; 5 %w/v HP-β-CD in water, 25°C, 24h): 169.90 ± 25.36 µg/mL
- Fold Increase in solubility ([9]; 7.5 %w/v HP-β-CD): 48
- Hesperidin Solubility ([9]; 7.5 %w/v HP-β-CD in water, 25°C, 24h): 219.03 ± 15.62 µg/mL
- Fold Increase in solubility ([9]; 10 %w/v HP-β-CD): 55
- Hesperidin Solubility ([9]; 10 %w/v HP-β-CD in water, 25°C, 24h): 252.77 ± 8.81 µg/mL
- Fold Increase in solubility ([9]; 15 %w/v HP-β-CD): 76
- Hesperidin Solubility ([9]; 15 %w/v HP-β-CD in water, 25°C, 24h): 348.55 ± 5.28 µg/mL
- Hesperidin Solubility ([9]; 20 %w/v HP-β-CD in water, 25°C, 24h): 431.97 ± 0.43 µg/mL
- Binding constant (K) with HP-β-CD, 1:1 complex ([9]; from phase solubility plot, 25°C, 24h): 625 ± 78 M⁻¹
- Permeability across sclera alone [10]: 10.2±2.1×10^−6 cm/s
- pKa ([11]; all of the alcoholic hydroxyl groups): greater than 11.5
- pKa ([11]; two phenolic hydroxyl groups): 10±0.2
- Transcorneal permeability ([3]; apical to basolateral (A-B)): 1.11±0.86×10^−6 cm/s
- Transcorneal permeability ([3]; basolateral to apical (B-A)): 1.16±0.05×10^−6 cm/s
- Saturation Solubility ([12]; Water (0% HP-β-CD)): 4.95 ± 0.99 µg/mL
- Saturation Solubility ([12]; pH 1.21, 200 mM buffer): 4.15 ± 0.34 µg/mL
- Saturation Solubility ([12]; pH 3.11, 200 mM buffer): 8.44 ± 0.47 µg/mL
- Saturation Solubility ([12]; pH 5.12, 200 mM buffer): 5.96 ± 1.92 µg/mL
- Saturation Solubility ([12]; pH 7.48, 200 mM buffer): 5.26 ± 0.31 µg/mL
- Saturation Solubility ([12]; pH 9.11, 200 mM buffer): 8.93 ± 0.73 µg/mL
